These results are taken from ChEMBL document CHEMBL4706700, “Oxa-adamantyl cannabinoids” (Bioorg Med Chem Lett, 2021).

pEC50, pKi: −log10 of the molar value. The source made the active and inactive calls. No cut-off for these calls is given here.

In experiment [1] the target is T1, Cannabinoid receptor 1 (Rattus norvegicus, UniProt P20272). Put plainly: Displacement of [3H]CP55940 from rat brain CB1 receptor by scintillation counting method. In kind it is tissue-based. An outline of the steps:
(§1)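 Competition binding with [3H]CP-55,940. Receptor source is rat brain membranes (CB1) or membranes from HEK293 cells expressing mouse or human CB2. Ki from competition curves by nonlinear regression. Ki is the mean of three independent experiments, each in triplicate.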

The target of experiment [2] is Cannabinoid receptor 2 (Mus musculus, UniProt P47936). Put plainly: Displacement of [3H]CP55940 from mouse CB2 receptor expressed in HEK293 cell membrane by scintillation counting method. The format is cell membranes. Put shortly:
as §1
A general note: Displacement assays read how much labelled ligand stays bound in the presence of the test substance.

The target of experiment [3] is T2, Cannabinoid receptor 2 (Homo sapiens, UniProt P34972). Nature of the experiment: Displacement of [3H]CP55940 from human CB2 receptor expressed in HEK293 cell membrane by scintillation counting method. In kind it is cell membranes. Put shortly: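 Receptor source is rat brain membranes (CB1) or membranes from HEK293 cells expressing mouse or human CB2. Ki from competition curves by nonlinear regression. Ki is the mean of three independent experiments, each in triplicate.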

Experiment [4] has as its target T1, Cannabinoid receptor 1. Put plainly: Agonist activity at rat […] CB1 receptor assessed as decrease in forskolin-stimulated cAMP level stimulated for 30 mins followed by Eu-cAMP tracer addition and measured after 60 mins. The format is functional. (In general: Changes in cAMP serve as a functional read-out for many G protein-coupled receptors.)
The target in experiment [5] is T2, Cannabinoid receptor 2. Put plainly: Agonist activity at human CB2 receptor expressed in HEK293 cells assessed as decrease in forskolin-stimulated cAMP level up to 2.3 uM stimulated for 30 mins followed by Eu-cAMP tracer addition and measured after 60 mins. The format is functional, cell-based. The conditions noted are these: dose microM <=2.3, time 90.0 min. An outline of the steps: (§2)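 cAMP accumulation stimulated by forskolin, in HEK293 cells expressing rCB1 or hCB2. Forskolin-stimulated level set to 100%. EC50 obtained by nonlinear regression. […] Values are the average of two independent experiments, each run in triplicate.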

Experiment [6] has as its target Cannabinoid receptor 1 (Rattus norvegicus) (UniProt P20272). Nature of the experiment: Agonist activity at rat CB1 receptor expressed in HEK293 cells assessed as inhibition of forskolin-stimulated cAMP level stimulated for 30 mins followed by Eu-cAMP tracer addition and measured after 60 mins relative to control. The format is functional, cell-based. Conditions: filed as agonist, time 90.0 min. An outline of the steps:
as §2

Experiment [7] shares this target. Nature of the experiment: Agonist activity at rat CB1 receptor expressed in HEK293 cells assessed as inhibition of forskolin-stimulated cAMP level stimulated for 30 mins followed by Eu-cAMP tracer addition and measured after 60 mins. In kind it is functional, cell-based. Conditions: filed as agonist, time 90.0 min. An outline of the steps:
as §2

Experiment [8] in a line: Selectivity ratio of Ki for displacement of [3H]CP55940 from human CB2 receptor expressed in HEK293 cells to Ki for displacement of [3H]CP55940 from mouse CB2 receptor expressed in HEK293 cells. The format is cell-based.
In experiment [9] the target is Cannabinoid receptor 1 (Rattus norvegicus) (UniProt P20272). Nature of the experiment: Irreversible binding affinity to rat brain CB1 receptor assessed as inhibition of [3H]CP55940 binding to receptor at 10 fold Ki by saturation curve assay relative to control. In kind it is tissue-based. The conditions noted are these: filed as agonist. Put shortly:
(§3)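 Rat brain CB1 or HEK293 hCB2 membranes pretreated with the isothiocyanate ligand, then run in [3H]CP-55,940 saturation binding. Controls were processed in parallel without ligand. Percent covalent labeling = [Bmax(control) − Bmax(ligand)]/Bmax(control). At least two independent experiments in triplicate; mean ± SEM.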

Experiment [10] deals with T2, Cannabinoid receptor 2. Put plainly: Irreversible binding affinity to human CB2 receptor expressed in HEK293 cells assessed as inhibition of [3H]CP55940 binding to receptor at 10 fold Ki by saturation curve assay relative to control. The format is cell-based. Put shortly:
as §3

What is called pKi is −log10 of the Ki, conventionally taken in molar units. A low value points to a high Ki. Broadly, the pEC50 is −log10 of the EC50, conventionally taken in molar units. A word on the Emax: it is the size of the effect at its maximum, as opposed to the concentration needed.

T2 sequence (P34972 whole entry): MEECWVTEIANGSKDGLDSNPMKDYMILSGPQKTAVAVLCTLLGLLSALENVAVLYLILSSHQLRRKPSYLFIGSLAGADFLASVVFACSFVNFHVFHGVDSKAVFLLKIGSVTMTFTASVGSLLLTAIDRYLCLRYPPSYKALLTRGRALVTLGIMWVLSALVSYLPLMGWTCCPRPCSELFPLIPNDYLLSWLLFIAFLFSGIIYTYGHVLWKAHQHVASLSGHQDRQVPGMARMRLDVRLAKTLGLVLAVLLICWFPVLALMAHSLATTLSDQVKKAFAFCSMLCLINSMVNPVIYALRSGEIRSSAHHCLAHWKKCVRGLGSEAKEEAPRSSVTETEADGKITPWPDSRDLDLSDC
Chain of Cannabinoid receptor 2 (Mus musculus, UniProt P47936) (P47936 whole entry): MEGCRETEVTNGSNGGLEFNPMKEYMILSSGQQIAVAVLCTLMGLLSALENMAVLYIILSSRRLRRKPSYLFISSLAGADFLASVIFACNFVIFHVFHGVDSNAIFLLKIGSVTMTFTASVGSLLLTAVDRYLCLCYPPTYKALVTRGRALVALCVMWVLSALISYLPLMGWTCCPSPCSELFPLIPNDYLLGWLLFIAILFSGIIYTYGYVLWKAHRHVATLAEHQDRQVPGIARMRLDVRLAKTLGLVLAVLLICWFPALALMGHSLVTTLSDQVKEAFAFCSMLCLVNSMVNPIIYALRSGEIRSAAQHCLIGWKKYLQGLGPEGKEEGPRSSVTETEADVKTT
T1 sequence (P20272 whole entry): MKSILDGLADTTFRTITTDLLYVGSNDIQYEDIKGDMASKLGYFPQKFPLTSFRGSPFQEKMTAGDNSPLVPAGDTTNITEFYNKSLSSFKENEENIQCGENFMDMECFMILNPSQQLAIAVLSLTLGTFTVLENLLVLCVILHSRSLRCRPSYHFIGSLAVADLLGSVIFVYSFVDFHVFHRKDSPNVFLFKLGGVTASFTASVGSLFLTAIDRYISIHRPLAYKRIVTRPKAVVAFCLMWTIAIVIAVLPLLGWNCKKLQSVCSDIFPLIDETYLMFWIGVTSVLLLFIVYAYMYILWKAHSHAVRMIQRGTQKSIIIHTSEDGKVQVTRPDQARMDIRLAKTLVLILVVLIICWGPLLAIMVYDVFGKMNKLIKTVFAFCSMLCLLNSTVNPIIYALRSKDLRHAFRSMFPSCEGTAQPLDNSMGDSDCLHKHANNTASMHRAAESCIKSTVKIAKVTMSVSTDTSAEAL
Chain of Cannabinoid receptor 1 (Rattus norvegicus) (P20272 whole entry): as above

Regarding `CC1(C)Oc2cc(C34CC5CC(CC(CN=C=S)(C5)O3)C4)cc(O)c2[C@@H]2C[C@H](CO)CC[C@H]21`, the pKi at Cannabinoid receptor 1 [1] was 8.08; at Cannabinoid receptor 2 [2] it was 8.18; on Cannabinoid receptor 2 [3], 8.33. The pEC50 at Cannabinoid receptor 1 [4] is 9.05. The result at Cannabinoid receptor 2 [5] was inactive. Also, the Emax in experiment [6] amounted to 94%. The inhibition result in [7] was “Dose-dependent effect”.

As for `CC1(C)Oc2cc(C34CC5CC(CC(C#N)(C5)O3)C4)cc(O)c2[C@@H]2C[C@H](O)CC[C@H]21`, the pKi was 7.58 on Cannabinoid receptor 1 [1], 8.80 at Cannabinoid receptor 2 [2] and 7.50 at Cannabinoid receptor 2 [3]. In addition, the Ratio Ki in experiment [8] was found to be 20.

As to `CC1(C)Oc2cc(C34CC5CC(CC(CN=C=S)(C5)O3)C4)cc(O)c2[C@@H]2C[C@H](O)CC[C@H]21`, the results for the pKi on Cannabinoid receptor 1 [1], at Cannabinoid receptor 2 [2] and at Cannabinoid receptor 2 [3] were 8.32, 8.02 and 8.44, respectively. At Cannabinoid receptor 1 [4], the pEC50 was 9.10. On Cannabinoid receptor 2 [5], the result was inactive. The Emax in experiment [6] came out at 88%. In experiment [7], the inhibition entry is “Dose-dependent effect”. Besides, the results for the Bmax (in experiment [9]; on Cannabinoid receptor 2 [10]) were 65% and 32%, respectively.

In the case of `CC1(C)Oc2cc(C34CC5CC(CC(C(N)=O)(C5)O3)C4)cc(O)c2[C@@H]2C[C@H](O)CC[C@H]21`, the figures for the pKi at Cannabinoid receptor 1 [1], at Cannabinoid receptor 2 [2] and at Cannabinoid receptor 2 [3] were 7.54, 6.06 and 6.43, respectively.

For `CCCCCCC(C)(C)c1ccc([C@@H]2C[C@H](O)CC[C@H]2CCCO)c(O)c1`, the inhibition entry in experiment [7] is “Dose-dependent effect”.

`CC1(C)Oc2cc(C34CC5CC(CC(CN=[N+]=[N-])(C5)O3)C4)cc(O)c2[C@@H]2C[C@H](CO)CC[C@H]21`: the values for the pKi at Cannabinoid receptor 1 [1], at Cannabinoid receptor 2 [2] and on Cannabinoid receptor 2 [3] were 8.70, 9.15 and 8.66, respectively. The negative logarithm of the EC50 (pEC50) at Cannabinoid receptor 1 [4] is 9.05. On Cannabinoid receptor 2 [5], the outcome was inactive. Besides, the Emax in experiment [6] is 93%. In experiment [7], the inhibition entry is “Dose-dependent effect”.

For the molecule `CC1(C)Oc2cc(C34CC5CC(CC(CN=[N+]=[N-])(C5)O3)C4)cc(O)c2[C@@H]2C[C@H](O)CC[C@H]21`, the pKi on Cannabinoid receptor 1 [1] was 8.64; at Cannabinoid receptor 2 [2], 8.57; at Cannabinoid receptor 2 [3], 8.51. Moreover, the pEC50 on Cannabinoid receptor 1 [4] was 8.51. Besides, the outcome at Cannabinoid receptor 2 [5] was inactive. In addition, the Emax in [6] came to 87%. In [7], the inhibition entry is “Dose-dependent effect”.

On to `CC1(C)Oc2cc(C34CC5CC(CC(C(N)=O)(C5)O3)C4)cc(O)c2[C@@H]2C[C@H](CO)CC[C@H]21`, for which the pKi was 7.97 at Cannabinoid receptor 1 [1], 7.46 at Cannabinoid receptor 2 [2] and 7.04 at Cannabinoid receptor 2 [3].
